ChEMBL document CHEMBL5029154, “Design, Synthesis, and Biological Evaluation of Organic Nitrite (NO2-) Donors as Potential Anticerebral Ischemia Agents” (J Med Chem, 2021)
Activity calls are given as the source filed them. No cut-off for these calls is given here.

Legend:
[1] = Drug metabolism assessed as nitric oxide release in presence of bovine plasma at 200 uM measured after 1 hr by Griess reagent based assay; assay type: ADME, cell-free, Bos taurus; details: cattle
[2] = Stability of the compound in rat plasma assessed as half life at 200 uM measured after 24 hrs by HPLC analysis; assay type: ADME, cell-free
[3] = GSH reactivity assessed as reaction rate measured at 1 equiv of GSH upto 24 hrs by HPLC analysis; assay type: ADME
[4] = GSH reactivity assessed as reaction rate measured at 32 equiv of GSH upto 24 hrs by HPLC analysis; assay type: ADME
[5] = Neuroprotective activity against in OGD/R-induced rat cortical neuron apoptosis assessed as necrotic cells pretreated at 1.8 uM for 24 hrs followed by subjected to OGD for 2 hrs measured after 24 hrs under normoxic condition by PI/FITC-H staining based flow cytometry (reference value: 3.68%); assay type: functional, Cortical neurone
Cortical neurone [6] = test: Neuroprotective activity against in OGD/R-induced rat cortical neuron cytotoxicity assessed as decrease in cell viability pretreated at 1.8 uM for 24 hrs followed by subjected to OGD for 2 hrs measured after 24 hrs under normoxic condition by MTT assay; assay type: functional, tissue-based
Method in brief: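 Primary rat cortical neurons from enzymatically digested cortex, plated on poly-lysine in DMEM/10% FBS for 4 h. Pretreated 24 h in neuron basal medium with 2% B27, then glucose/FBS-free DMEM at 1% O2. Returned to 10% FBS DMEM under normoxia for 24 h. Viability by MTT; three independent experiments, mean SD.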

Cortical neurone [7] = test: Effect on Nrf2 mRNA transcript level in OGD/R-induced rat primary cortical neuron pretreated at 1.8 uM for 24 hrs followed by subjected to OGD for 2 hrs measured after 24 hrs under normoxic condition by RT-qPCR analysis; assay type: functional, tissue-based
Method in brief: (§1)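 Primary rat cortical neurons were pretreated with 1.8 μM compound for 24 h, given 2 h OGD, then 24 h normoxic culture. Nrf2, HO-1 and NQO1 mRNA were measured by RT-qPCR. Cytoplasmic and nuclear protein (30 μg/lane) were blotted for Nrf2, with lamin A and β-actin as references, and quantified by densitometry as the nuclear:cytoplasmic ratio. Three independent experiments, mean ± SD.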

Cortical neurone [8] = test: Induction of NQO1 mRNA transcript level in OGD/R-induced rat primary cortical neuron pretreated at 1.8 uM for 24 hrs followed by subjected to OGD for 2 hrs measured after 24 hrs under normoxic condition by RT-qPCR analysis; assay type: functional, tissue-based; method in brief: as §1
Cortical neurone [9] = test: (§2) Neuroprotective activity against in OGD/R-induced rat cortical neuron cytotoxicity assessed as activation of NO/cGMP/PKG pathway by measuring increase in cGMP level pretreated at 1.8 uM for 24 hrs followed by subjected to OGD for 2 hrs measured after 24 hrs under normoxic condition by ELISA; assay type: functional, tissue-based
Cortical neurone [10] = test: as §2, with “PKG expression” for “cGMP level”, “condition in presence of NS2028” for “condition”, “Western blot analysis” for “ELISA”; assay type: functional, tissue-based
Rattus norvegicus [11] = test: Neuroprotective activity against middle cerebral artery occlusion-induced ischemia-reperfusion injury Sprague-Dawley rat model assessed as decrease in cerebral edema degree at 95 to 9500 microg/kg, iv pretreated for 2 hrs followed by reperfusion measured after 24 hrs; assay type: functional, organism-based; details: dose 95-9500 µg/kg
Method in brief: (§3)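 Male SD rats (N = 8/group) were dosed iv at 95, 950 or 9500 μg/kg 2 h before 2 h MCAO (nylon suture, chloral hydrate anesthesia), then reperfused. Where used, PTIO 1 mg/kg iv was given 30 min before compound. At 24 h, blinded assessment covered Longa deficit score, TTC-stained 2 mm sections (infarct area/whole area), and edema by wet/dry weight.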

Rattus norvegicus [12] = test: Neuroprotective activity against middle cerebral artery occlusion-induced ischemia-reperfusion injury Sprague-Dawley rat model assessed as decrease in cerebral edema degree at 950 microg/kg, iv pretreated for 2 hrs followed by reperfusion measured after 24 hrs in presence of PTIO; assay type: functional, organism-based; details: dose 950.0 µg/kg; method in brief: as §3
Rattus norvegicus [13] = test: Neuroprotective activity against middle cerebral artery occlusion-induced ischemia-reperfusion injury Sprague-Dawley rat model assessed as decrease in neurologic deficit scores at 950 microg/kg, iv pretreated for 2 hrs followed by reperfusion measured after 24 hrs in presence of PTIO; assay type: functional, organism-based; details: dose 950.0 µg/kg; method in brief: as §3
[14] = Toxicity in Sprague-Dawley rat assessed as effect on blood pressure at 950 microg/kg, iv measured upto 24 hrs; assay type: organism-based; details: in vivo, 0.95 mg/kg, dose 950 µg/kg
Method in brief: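 Male Sprague-Dawley rats (12 weeks, 200−220 g, SPF housing, free chow and water) received a single iv tail-vein injection of test compound or vehicle control, n = 3 per group, followed by blood pressure measurement.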

Rattus norvegicus [15] = test: Neuroprotective activity against middle cerebral artery occlusion-induced ischemia-reperfusion injury Sprague-Dawley rat model assessed as decrease in neurologic deficit scores at 95 to 9500 microg/kg, iv treated immediately reperfusion measured after 24 hrs; assay type: functional, organism-based; details: dose 95-9500 µg/kg
Method in brief: (§4)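 Male SD rats (12 weeks, 200–220 g; N = 8/group) underwent MCAO under […] (350 mg/kg) using a nylon intraluminal suture for 2 h, then reperfusion. Compound (95, 950 or 9500 μg/kg) was given iv immediately after reperfusion; where used, PTIO 1 mg/kg iv was given 30 min before. At 24 h, blinded scoring covered Longa neurological deficit, TTC infarct area/whole area, and edema from wet/dry brain weight (105 °C, 24 h).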

Rattus norvegicus [16] = test: Neuroprotective activity against middle cerebral artery occlusion-induced ischemia-reperfusion injury Sprague-Dawley rat model assessed as decrease in cerebral edema degree at 95 to 9500 microg/kg, iv treated immediately reperfusion in presence of PTIO measured after 24 hrs; assay type: functional, organism-based; details: dose 95-9500 µg/kg; method in brief: as §4
Rattus norvegicus [17] = test: Neuroprotective activity against middle cerebral artery occlusion-induced ischemia-reperfusion injury Sprague-Dawley rat model assessed as decrease in neurologic deficit scores at 95 to 9500 microg/kg, iv treated immediately reperfusion in presence of PTIO measured after 24 hrs; assay type: functional, organism-based; details: dose 95-9500 µg/kg; method in brief: as §4
Rattus norvegicus [18] = test: In vivo activation of Nrf2 middle cerebral artery occlusion-induced ischemia-reperfusion injury Sprague-Dawley rat model assessed as phosphorylation at 950 microg/kg, iv treated immediately reperfusion measured after 24 hrs; assay type: functional, organism-based; details: dose 950.0 µg/kg
Method in brief: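 Paraffin sections (3 μm) from MCAO rats were immunostained with anti-phospho-Nrf2 (1:100) and DAB, then scored blinded by average optical density over five fields per sample.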

Rattus norvegicus [19] = test: Neuroprotective activity against middle cerebral artery occlusion-induced ischemia-reperfusion injury Sprague-Dawley rat model assessed as increase in HO-1 expression in cerebral ischemic penumbra at 950 microg/kg, iv treated immediately reperfusion measured after 24 hrs; assay type: functional, organism-based; details: dose 950.0 µg/kg
Method in brief: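 MCAO rat brain paraffin sections (3 μm) were blocked with 10% goat serum and stained by IHC for NQO-1 and HO-1 (1:200) and phospho-Nrf2 (1:100), with DAB detection and rabbit IgG as negative control. Average optical density of positive cells was scored blinded over five fields per sample.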

HUVEC = test: Angiogenesis activity in HUVEC cells assessed as increase in tube formation at 1.8 uM measured after 8 hrs by inverted microscopy; assay type: functional, cell-based; details: Homo sapiens
Method in brief: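 Early-passage HUVECs (passages 2–6), grown in DMEM with 10% FBS, glutamine, pyruvate and antibiotics, were seeded at 8 × 10⁴ cells/well on Matrigel. They were exposed to vehicle or compound for 8 h at 37 °C, 5% CO₂. Tubes were counted under an inverted microscope.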

Rattus norvegicus [20] = test: Neuroprotective activity against middle cerebral artery occlusion-induced ischemia-reperfusion injury Sprague-Dawley rat model assessed as increase in Ki67+ cells in cerebral ischemic penumbra at 95 to 950 microg/kg, iv treated immediately reperfusion measured after 24 hrs in presence of PTIO by immunofluoresence assay; assay type: functional, organism-based; details: dose 95-950 µg/kg

O=C(/C(=C/c1ccccc1)C[N+](=O)[O-])c1ccccc1
Drug metabolism [1]: Metabolite_Detected
half-life at 200 µM [2]: 5.3 h
Activity [3]: 0.0214 h⁻¹
Activity [4]: 0.056 h⁻¹
Activity [5]: 1.28%
Activity (Cortical neurone [6]): Active
Activity (Cortical neurone [7]): inactive
Activity (Cortical neurone [8]): Active
Activity (Cortical neurone [9]): Active
Activity (Cortical neurone [10]): inactive
Activity (Rattus norvegicus [11]): Active
Activity (Rattus norvegicus [12]): inactive
Activity (Rattus norvegicus [13]): inactive
Activity [14]: Non-Toxic
Activity (Rattus norvegicus [15]): Active
Activity (Rattus norvegicus [16]): inactive
Activity (Rattus norvegicus [17]): inactive
Activity (Rattus norvegicus [18]): Active
Activity (Rattus norvegicus [19]): Active
Activity (HUVEC): Active
Activity (Rattus norvegicus [20]): inactive
